Test results taken from ChEMBL document CHEMBL3763152, “Synthesis and evaluation of orally active small molecule HIV-1 Nef antagonists” (Bioorg Med Chem Lett, 2016).
pIC50, pKd: −log10 of the molar value. Calls of active or inactive are those of the source. The calls are words filed in the database; no cut-off is given here.

Legend:
[1] = tested on: Human immunodeficiency virus 1; assay: Binding affinity to recombinant HIV1 Nef at >50 uM by SPR assay
[2] = tested on: Human immunodeficiency virus 1; assay: Antiviral activity against HIV1 NL4-3 infected in TZM-bl cells incubated for 3 hrs measured after 48 hrs by luciferase reporter gene assay; format: functional, organism-based; settings: Human immunodeficiency virus 1, NL4-3, TZM-bl
Method in brief: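 TZM-bl reporter cells carry a luciferase gene driven by the HIV-1 LTR. Cells were infected short-term with HIV-1, and Nef-dependent infectivity was read out by luciferase. IC50 was derived from this read-out.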

[3] = Cytotoxicity against human TZM-bl cells by Cell Titer Blue assay; format: cell-based
Method in brief: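 TZM-bl reporter cells were treated with compound and viability was read by Cell Titer Blue. CC50 is the concentration giving 50% loss of viability.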

U-87MG ATCC = assay: Inhibition of Nef-dependent HIV1 NL4-3 replication infected in human U87MG cells expressing CD4 and CXCR4 at 3 uM incubated for 1 hr measured after 4 days by immunoassay; format: cell-based; settings: Human immunodeficiency virus 1
Method in brief: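 U87MG/CD4/CXCR4 cells received compound at 3 μM final; wild-type or ΔNef HIV-1 NL4-3 was added one hour later. Replication was measured at 4 days as p24 Gag by AlphaLISA ELISA and expressed as percent of DMSO control, mean ± S.E., n=4.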

[4] = Cytotoxicity against human U87MG cells expressing CD4 and CXCR4 up to 10 uM by Cell Titer Blue assay; format: cell-based; settings: u-87mg atcc
[5] = Binding affinity to recombinant HIV1 Nef by SPR assay; set-up: species or system Human immunodeficiency virus 1
Method in brief: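 Recombinant purified Nef was immobilized on a CM5 chip, and compound was injected over a concentration range in triplicate. Binding isotherms were fitted with a heterogeneous ligand model, and KD was taken from the kinetic constants of the higher-affinity component. No binding means none seen at >50 μM compound.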

[6] = tested on: Human immunodeficiency virus 1; assay: Binding affinity to recombinant HIV1 Nef N126A mutant at 10 uM by SPR assay
Method in brief: (§1)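 Wild-type, N126A and N126Q Nef were expressed in bacteria and purified to homogeneity. Each was covalently coupled to a CM5 biosensor chip. Compound was injected at a final 10 μM, in triplicate, and binding was measured by SPR on a Biacore T100.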

[7] = tested on: Human immunodeficiency virus 1; assay: Binding affinity to recombinant HIV1 Nef N126Q mutant at 10 uM by SPR assay; method in brief: as §1
[8] = Tmax in C3H mouse at 10 mg/kg, po administered through solution of 5% N-methyl -2-pyrrolidone and 5% solutol in saline by LC-MS analysis; format: ADME, organism-based; settings: in vivo
Method in brief: (§2)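 Plasma drug levels measured by LC-MS over time. Tmax, Cmax, AUClast, AUCinf, T1/2, Vss, clearance and %F were derived from the plasma concentration–time data.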

[9] = Cmax in C3H mouse at 2 mg/kg, iv by LC-MS analysis; format: ADME, organism-based; set-up: dose 2 mg/kg, route intravenous; settings: in vivo; method in brief: as §2
[10] = Cmax in C3H mouse at 10 mg/kg, po administered through solution of 5% N-methyl -2-pyrrolidone and 5% solutol in saline by LC-MS analysis; format: ADME, organism-based; set-up: dose 10 mg/kg, route oral; settings: in vivo; method in brief: as §2
[11] = AUClast in C3H mouse at 2 mg/kg, iv by LC-MS analysis; format: ADME, organism-based; set-up: dose 2 mg/kg, route intravenous, time 0 - last; settings: in vivo; method in brief: as §2
[12] = AUC(last) in C3H mouse at 10 mg/kg, po administered through solution of 5% N-methyl -2-pyrrolidone and 5% solutol in saline by LC-MS analysis; format: ADME, organism-based; set-up: dose 10 mg/kg, time 0 - last, route oral; settings: in vivo; method in brief: as §2
[13] = AUC(infinity) in C3H mouse at 2 mg/kg, iv by LC-MS analysis; format: ADME, organism-based; set-up: dose 2 mg/kg, time infinity, route intravenous; settings: in vivo; method in brief: as §2
[14] = AUC(infinity) in C3H mouse at 10 mg/kg, po administered through solution of 5% N-methyl -2-pyrrolidone and 5% solutol in saline by LC-MS analysis; format: ADME, organism-based; set-up: dose 10 mg/kg, route oral, time infinity; settings: in vivo; method in brief: as §2
[15] = Half life in C3H mouse at 2 mg/kg, iv by LC-MS analysis; format: ADME, organism-based; settings: in vivo; method in brief: as §2
[16] = Volume of distribution at steady state in C3H mouse at 2 mg/kg, iv by LC-MS analysis; format: ADME, organism-based; settings: in vivo, read-out: Vdss; method in brief: as §2
[17] = Clearance in C3H mouse at 2 mg/kg, iv by LC-MS analysis; format: ADME, organism-based; settings: in vivo; method in brief: as §2
[18] = Oral bioavailability in C3H mouse at 10 mg/kg administered through solution of 5% N-methyl -2-pyrrolidone and 5% solutol in saline by LC-MS analysis; format: ADME, organism-based; settings: in vivo; method in brief: as §2
Mus musculus [19] = assay: Acute toxicity in C3H mouse assessed as change in body weight at 100 mg/kg, po SID for 12 days; format: organism-based; settings: in vivo, 288 h
[20] = Tmax in C3H mouse at 10 mg/kg, po administered through suspension of 0.5% w/v sodium-carboxymethyl cellulose with 0.1% v/v Tween80 by LC-MS analysis; format: ADME, organism-based; settings: in vivo; method in brief: as §2
[21] = Cmax in C3H mouse at 10 mg/kg, po administered through suspension of 0.5% w/v sodium-carboxymethyl cellulose with 0.1% v/v Tween80 by LC-MS analysis; format: ADME, organism-based; set-up: dose 10 mg/kg, route oral; settings: in vivo; method in brief: as §2
[22] = AUC(last) in C3H mouse at 10 mg/kg, po administered through suspension of 0.5% w/v sodium-carboxymethyl cellulose with 0.1% v/v Tween80 by LC-MS analysis; format: ADME, organism-based; set-up: dose 10 mg/kg, route oral, time 0 - last; settings: in vivo; method in brief: as §2
[23] = AUC(infinity) in C3H mouse at 10 mg/kg, po administered through suspension of 0.5% w/v sodium-carboxymethyl cellulose with 0.1% v/v Tween80 by LC-MS analysis; format: ADME, organism-based; set-up: dose 10 mg/kg, route oral, time infinity; settings: in vivo; method in brief: as §2
Mus musculus [24] = assay: Acute toxicity in C3H mouse assessed as body condition at 100 mg/kg, po SID for 12 days; format: organism-based; settings: in vivo, 288 h
Mus musculus [25] = assay: Acute toxicity in C3H mouse assessed as overall behavior at 100 mg/kg, po SID for 12 days; format: organism-based; settings: in vivo, 288 h
Mus musculus [26] = assay: Acute toxicity in C3H mouse assessed as change in body weight at 10 mg/kg, po BID for 4 days; format: organism-based; settings: in vivo, 96 h
Mus musculus [27] = assay: Acute toxicity in C3H mouse assessed as change in body weight at 50 mg/kg, po SID for 5 days; format: organism-based; settings: in vivo, 120 h
Mus musculus [28] = assay: Acute toxicity in C3H mouse assessed as body condition at 5 mg/kg, iv SID for 4 days; format: organism-based; settings: in vivo, 96 h
Mus musculus [29] = assay: Acute toxicity in C3H mouse assessed as body condition at 10 mg/kg, po BID for 4 days; format: organism-based; settings: in vivo, 96 h
Mus musculus [30] = assay: Acute toxicity in C3H mouse assessed as body condition at 50 mg/kg, po SID for 5 days; format: organism-based; settings: in vivo, 120 h
Mus musculus [31] = assay: Acute toxicity in C3H mouse assessed as overall behavior at 5 mg/kg, iv SID for 4 days; format: organism-based; settings: in vivo, 96 h
Mus musculus [32] = assay: Acute toxicity in C3H mouse assessed as overall behavior at 10 mg/kg, po BID for 4 days; format: organism-based; settings: in vivo, 96 h
Mus musculus [33] = assay: Acute toxicity in C3H mouse assessed as overall behavior at 50 mg/kg, po SID for 5 days; format: organism-based; settings: in vivo, 120 h
Mus musculus [34] = assay: Acute toxicity in C3H mouse assessed as change in body weight at 5 mg/kg, po SID for 4 days; settings: in vivo, 96 h
Mus musculus [35] = assay: Acute toxicity in C3H mouse assessed as overall behavior at 2.5 mg/kg, iv SID for 4 days; format: organism-based; settings: in vivo, 96 h
Mus musculus [36] = assay: Acute toxicity in C3H mouse assessed as body condition at 2.5 mg/kg, po SID for 4 days; settings: in vivo, 96 h
Mus musculus [37] = assay: Acute toxicity in C3H mouse assessed as change in body weight at 2.5 mg/kg, po SID for 4 days; settings: in vivo, 96 h

| SMILES | Activity [1] | pIC50 [2] | CC50 [3] [µM] | inhibition (U-87MG ATCC) | Activity [4] | pKd [5] | Activity [6] | Activity [7] | Tmax [8] [min] | Cmax [9] [ng/mL] | Cmax [10] [ng/mL] | AUC(0-t) [11] [ng·h/mL] | AUC(0-t) [12] [ng·h/mL] | AUC(0-inf) [13] [ng·h/mL] | AUC(0-inf) [14] [ng·h/mL] | half-life [15] [min] | Vd [16] [L/kg] | clearance [17] [mL/min/kg] | bioavailability [18] [%] | Tmax [20] [min] | other results |
| --- | --- | --- | --- | --- | --- | --- | --- | --- | --- | --- | --- | --- | --- | --- | --- | --- | --- | --- | --- | --- | --- |
| O=[N+]([O-])c1ccc(-c2n[nH]c(O)c2Cc2cccc(Cl)c2)cc1 | inactive | < 5.00 | > 10 | inactive | Non-toxic |  |  |  |  |  |  |  |  |  |  |  |  |  |  |  |  |
| O=[N+]([O-])c1ccc(-c2n[nH]c(O)c2CCc2cccc(Cl)c2)cc1 | inactive | < 5.00 | > 10 | inactive | Non-toxic |  |  |  |  |  |  |  |  |  |  |  |  |  |  |  |  |
| NC(=S)n1nc(-c2ccc([N+](=O)[O-])cc2)c(Cc2cccc(Cl)c2)c1O |  | 5.45 | > 10 | Active | Non-toxic | 6.82 | inactive | inactive | 60 | 2800 | 5810 | 2960 | 18600 | 3000 | 18800 | 94.8 | 0.79 | 8.56 | 100 | 30 | Activity (Mus musculus [19]): Non-toxic; Cmax [21]: 3400 ng/mL; AUC(0-t) [22]: 10700 ng·h/mL; AUC(0-inf) [23]: 11500 ng·h/mL; Activity (Mus musculus [24]): Non-toxic; Activity (Mus musculus [25]): Non-toxic |
| NC(=S)n1nc(-c2ccc([N+](=O)[O-])cc2)c(CCc2cccc(Cl)c2)c1O |  | 6.16 | > 10 | Active | Non-toxic | 6.80 | inactive | inactive | 15 | 4420 | 2370 | 2130 | 6300 | 2150 | 6430 |  | 0.83 | 13.5 | 53 | 30 | Activity (Mus musculus [26]): Non-toxic; Activity (Mus musculus [27]): Non-toxic; Cmax [21]: 5610 ng/mL; AUC(0-t) [22]: 9030 ng·h/mL; AUC(0-inf) [23]: 9480 ng·h/mL; Activity (Mus musculus [28]): Non-toxic; Activity (Mus musculus [29]): Non-toxic; Activity (Mus musculus [30]): Non-toxic; Activity (Mus musculus [31]): Non-toxic; Activity (Mus musculus [32]): Non-toxic; Activity (Mus musculus [33]): Non-toxic; Activity (Mus musculus [34]): Non-toxic |
| NC(=S)n1nc(-c2ccc([N+](=O)[O-])cc2)c(/N=N/c2cccc(Cl)c2)c1O |  | 5.60 | 10 |  |  | 7.09 | inactive | inactive | 30 | 3960 | 418 | 9780 | 963 | 9790 | 1020 | 128 | 0.37 | 3.41 | 2 |  | Activity (Mus musculus [35]): Non-toxic; Activity (Mus musculus [36]): Non-toxic; Activity (Mus musculus [37]): Non-toxic |
